Test results taken from ChEMBL document CHEMBL3352233, “N-[6-(4-butanoyl-5-methyl-1H-pyrazol-1-yl)pyridazin-3-yl]-5-chloro-1-[2-(4-methylpiperazin-1-yl)-2-oxoethyl]-1H-indole-3-carboxamide (SAR216471), a novel intravenous and oral, reversible, and directly acting P2Y12 antagonist” (J Med Chem, 2014).
pIC50: −log10 of the molar value.

Experiments:
[1] = target: P2Y purinoceptor 12 (Homo sapiens, UniProt Q9H244); experiment: Displacement of [33P]2MeS-ADP from P2Y12 receptor (unknown origin) transfected in CHO cells after 30 mins by scintillation counting analysis; assay type: cell-based
Summary of the method: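 P2Y12-expressing CHO cells (35 × 10³/sample) in PBS with 1 mM EDTA and 0.2% BSA are exposed to compound for 30 min. [³³P]2-MeS-ADP (0.16 nM) is then added for 15 min at 20 °C, in triplicate. Filtration separates free from bound ligand, followed by scintillation counting. Nonspecific binding uses 1 mM unlabeled ADP. IC50 comes from a four-parameter logistic fit with asymptotes fixed at 0 and 100. n = 2.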

[2] = Permeability across human Caco2 cells; assay type: ADME, cell-based; conditions: Caco-2, read-out: permeability
Summary of the method: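 Permeation is measured across a Caco2 cell monolayer and reported in 10⁻⁷ cm·s⁻¹.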

[3] = Metabolic stability in human liver microsomes assessed as compound metabolism after 20 mins incubation in presence of 1 mM NADPH; assay type: ADME; conditions: liver microsomes, read-out: Drug metabolism
Summary of the method: (§1)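 Hepatic microsomal fractions are incubated with compound for 20 min with 1 mM NADPH. Result is reported as % metabolized, i.e. 100 minus % unchanged compound.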

[4] = Metabolic stability in rat liver microsomes assessed as compound metabolism after 20 mins incubation in presence of 1 mM NADPH; assay type: ADME; conditions: liver microsomes, read-out: Drug metabolism; summary of the method: as §1

P2Y purinoceptor 12, sequence (Q9H244 whole entry): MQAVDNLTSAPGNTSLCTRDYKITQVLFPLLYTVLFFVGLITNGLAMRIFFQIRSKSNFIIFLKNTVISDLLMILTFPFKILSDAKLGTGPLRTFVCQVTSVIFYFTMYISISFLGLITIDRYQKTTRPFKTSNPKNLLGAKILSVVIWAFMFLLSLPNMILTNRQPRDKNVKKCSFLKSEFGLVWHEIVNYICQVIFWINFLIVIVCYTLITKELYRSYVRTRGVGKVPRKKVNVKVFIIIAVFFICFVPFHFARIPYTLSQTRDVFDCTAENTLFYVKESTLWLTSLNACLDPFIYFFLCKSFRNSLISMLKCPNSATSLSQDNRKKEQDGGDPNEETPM

Structure (SMILES)	pIC50 [1]	further results
CCCC(=O)c1cnn(-c2ccc(NC(=O)c3cn(CC(=O)N4CCCC(NC)C4)c4ccc(C)cc34)cc2)c1C (stereo unspecified)	7.19	
CCOC(=O)c1c(C)nn(-c2ccc(NC(=O)Nc3ccc(Cl)cc3)cc2)c1C	5.90	
CCCC(=O)c1cnn(-c2ccc(NC(=O)c3cn(CC(=O)N4CCN(CCF)CC4)c4ccc(C)cc34)cc2)c1C	7.72	Papp [2]: 8.2 ×10⁻⁶ cm/s; metabolised at 20 min [3]: 62%; metabolised at 20 min [4]: 36%
CCCC(=O)c1cnn(-c2ccc(NC(=O)c3cn(CC(=O)N4CCN5CCCC5C4)c4ccc(C)cc34)cc2)c1C (stereo unspecified)	7.12	
CCCC(=O)c1cnn(-c2ccc(NC(=O)c3cn(CC(=O)N(C)CCNC)c4ccc(C)cc34)cc2)c1C	7.03	
CCCC(=O)c1cnn(-c2ccc(NC(=O)c3cn(CC(=O)N4CC(C)N(C)C(C)C4)c4ccc(C)cc34)cc2)c1C (stereo unspecified)	7.55	
CCOC(=O)c1c(C)nn(-c2ccc(C(=O)NCc3ccccc3OC)cc2)c1C	5.81	
CCCC(=O)c1cnn(-c2ccc(NC(=O)c3cn(CC(=O)N4CCN(C)CC4)c4ccc(Cl)cc34)c(C(N)=O)c2)c1C	6.58	
CCCC(=O)c1cnn(-c2ccc(NC(=O)c3cn(CC(=O)N4CCN(Cc5ccc(F)cc5)CC4)c4ccc(C)cc34)cc2)c1C	7.92	Papp [2]: 1.7 ×10⁻⁶ cm/s; metabolised at 20 min [3]: 63%; metabolised at 20 min [4]: 27%
CCCC(=O)c1cnn(-c2ccc(NC(=O)c3cn(CCCC(=O)O)c4ccc(C)cc34)cc2)c1C	7.62	
CCCC(=O)c1cnn(-c2ccc(NC(=O)c3cn(CC(=O)N4CCN(CC5CC5)CC4)c4ccc(C)cc34)cc2)c1C	7.54	
CCCC(=O)c1cnn(-c2ccc(NC(=O)c3cn(CC(=O)N4C[C@@H]5C[C@H]4CN5C)c4ccc(C)cc34)cc2)c1C	7.15	
CCCC(=O)c1cnn(-c2ccc(NC(=O)c3c(C)n(CC(=O)O)c4ccc(C)cc34)cc2)c1C	7.08	
CCCC(=O)c1cnn(-c2ccc(NC(=O)c3cn(CC(=O)NCCn4ccnc4)c4ccc(C)cc34)cc2)c1C	7.21	
CCCC(=O)c1cnn(-c2ccc(NC(=O)c3cn(CC(=O)N4CCN(C)CC4)c4ccc(Cl)cc34)c(C(=O)O)c2)c1C	7.12	
CCCC(=O)c1cnn(-c2ccc(NC(=O)n3cc(CCCC(=O)O)c4ccc(C)cc43)cc2)c1C	7.33	
CCCC(=O)c1cnn(-c2ccc(NC(=O)c3cn(CC(=O)N(C)CC4CCCN(C)C4)c4ccc(C)cc34)cc2)c1C (stereo unspecified)	7.08	

Structure (SMILES)	pIC50 [1]	further results
CCCC(=O)c1cnn(-c2ccc(NC(=O)c3cn(CC(=O)N4CCN(C)CC4)c4cc(Cl)c(C)cc34)cc2)c1C	6.86	
CCCC(=O)c1cnn(-c2ccc(NC(=O)c3cn(CC(=O)N4CCN(C)CC4)c4cc(Cl)c(Cl)cc34)cc2)c1C	7.00	
CCCC(=O)c1cnn(-c2ccc(NC(=O)c3cn(CC(=O)N4CCN(C5CC5)CC4)c4ccc(C)cc34)cc2)c1C	7.36	
CCCC(=O)c1cnn(-c2ccc(NC(=O)c3cn(CC(=O)N4CCCC(N(C)C)C4)c4ccc(C)cc34)cc2)c1C (stereo unspecified)	7.14	
CCCC(=O)c1cnn(-c2ccc(NC(=O)c3cn(CC(=O)N4CCNCC4)c4ccc(C)cc34)cc2)c1C	7.59	
CCCC(=O)c1cnn(-c2ccc(NC(=O)c3cn(CC(=O)N4CC5CCNC5C4)c4ccc(C)cc34)cc2)c1C (stereo unspecified)	6.93	
CCCC(=O)c1cnn(-c2ccc(NC(=O)c3cn(CC(=O)NC(C)CN(C)C)c4ccc(C)cc34)cc2)c1C (stereo unspecified)	7.06	
CCCC(=O)c1cnn(-c2ccc(NC(=O)c3cn(CC(=O)NC4CCN(C)CC4)c4ccc(C)cc34)cc2)c1C	6.86	
CCCC(=O)c1cnn(-c2ccc(NC(=O)c3cn(CC(=O)N4CC5CN(C)CC5C4)c4ccc(C)cc34)cc2)c1C (stereo unspecified)	7.48	
CCCC(=O)c1cnn(-c2ccc(NC(=O)c3cn(CC(=O)N[C@H]4CCNC4)c4ccc(C)cc34)cc2)c1C	7.21	
CCCC(=O)c1cnn(-c2ccc(NC(=O)c3cn(CC(=O)N4CCC(N)CC4)c4ccc(C)cc34)cc2)c1C	7.15	
CCCC(=O)c1cnn(-c2ccc(NC(=O)c3cn(CC(=O)N(C)CCN4CCCC4)c4ccc(C)cc34)cc2)c1C	6.91	
CCC(=O)c1cnn(-c2ccc(NC(=O)c3cn(CC(=O)N4CCN(C)CC4)c4ccc(Cl)cc34)cc2)c1C	6.47	metabolised at 20 min [3]: 32%; metabolised at 20 min [4]: 25%
CCCC(=O)c1cnn(-c2ccc(NC(=O)c3cn(CC(=O)N4CC5CNCC5C4)c4ccc(C)cc34)cc2)c1C (stereo unspecified)	6.97	
CCCC(=O)c1cnn(-c2ccc(NC(=O)c3cn(CC(=O)NCCN4CCCC4)c4ccc(C)cc34)cc2)c1C	6.71	
CCCC(=O)c1cnn(-c2ccc(NC(=O)c3cn(CC(=O)N4CCC(N(C)C)C4)c4ccc(C)cc34)cc2)c1C (stereo unspecified)	7.06	
